Results as given in paper PMC7549103 (ACS Medicinal Chemistry Letters, 2020).

Key:
eLogD7.4 = type: physicochemical; conditions: pH 7.4
[1] = Retest of activity over time; type: physicochemical
MOLT-4 cells [2] = experiment: Cellular viability assay, MOLT-4 cells; type: cell-based, human
In short: (§1)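 MOLT-4 is used as the BCL-XL-dependent human cancer cell line, and RS4;11 as the BCL-2-dependent line. Test compounds were tested in both lines in parallel.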

[3] = Single dose pharmacokinetics in rats; type: in vivo, Sprague-Dawley rats; conditions: rat, single oral dose of 5 mg/kg
RS4;11 cells = experiment: Cellular viability assay, RS4; type: cell-based; conditions: Homo sapiens, RS4-11, 48 h, read-out: RS4;11 EC50
In short: as §1

GST-BCL-XL = GST-BCL-XL (Homo sapiens, UniProt Q07817); type: binding; conditions: BCL-XL TR-FRET Ki ratio
GST-BCL-XL, sequence (Q07817 whole entry): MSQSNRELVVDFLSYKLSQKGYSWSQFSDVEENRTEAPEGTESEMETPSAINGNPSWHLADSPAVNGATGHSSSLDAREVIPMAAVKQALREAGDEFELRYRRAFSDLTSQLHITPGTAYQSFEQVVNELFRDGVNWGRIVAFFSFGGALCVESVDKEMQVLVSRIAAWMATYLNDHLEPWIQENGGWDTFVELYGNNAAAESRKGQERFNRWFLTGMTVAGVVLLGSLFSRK

MOLT-4 cells [4] = conditions: cytochrome c release, caspase-3/-7 activation, Annexin-V staining; cited from earlier work

## O=C(O)c1csc(N2CCc3cccc(C(=O)Nc4nc5ccccc5s4)c3C2)n1 [Compound 2]
eLogD7.4
  eLogD7.4: 3.02

## O=C(O)c1cccc(N2CCc3cccc(C(=O)Nc4nc5ccccc5s4)c3C2)n1 [Compound 3]
eLogD7.4
  chromatographic logD: 2.85

## O=C(Nc1nc2ccccc2s1)c1cccc2c1CN(c1ccc(-c3ccn(Cc4ccccc4)c3)c(C(=O)O)n1)CC2 [Compound 5]
[1]
  stability on storage (activity upon retest over time): lost activity upon retest over time

## O=C(Nc1nc2ccccc2s1)c1cccc2c1CN(c1ccc(-c3cnn(Cc4ccccc4)c3)c(C(=O)O)n1)CC2 [Compound 6]
MOLT-4 cells [2]; Homo sapiens, MOLT-4, 48 h, read-out: MOLT-4 EC50, 10% HS, 48 hours
  EC50: > 5 µM

## Cc1c(-c2ccc(N3CCc4cccc(C(=O)Nc5nc6ccccc6s5)c4C3)nc2C(=O)O)cnn1Cc1ccccc1 [Compound 10]
[3]
  Cmax-coverage (total drug exposure) of the cellular EC50: approximately 3 fold
MOLT-4 cells [2]; MOLT-4 (and RS4;11) cells, 10% human serum
  activity in cells (in words): low micromolar activity
RS4;11 cells
  EC50: > 5 µM

## Cc1nn(Cc2ccccc2)c(C)c1-c1ccc(N2CCc3cccc(C(=O)Nc4nc5ccccc5s4)c3C2)nc1C(=O)O [Compound 11]
GST-BCL-XL
  improvement in target affinity relative to parent 6: ~11 fold

## Cc1c(-c2ccc(N3CCc4cccc(C(=O)Nc5nc6ccccc6s5)c4C3)nc2C(=O)O)cnn1CC12CC3CC(CC(C3)C1)C2 [Compound 13]
MOLT-4 cells [2]; 10% HS
  in vitro efficacy against MOLT-4, fold more potent than A-1155463 (1): 20 fold
MOLT-4 cells [4]
  mechanism-based effects in MOLT-4 cells: disrupted BCL-XL:BIM complexes and induced classical features of apoptosis
